Compound activity from PubChem BioAssay.
Shown are actives, neighbours in structure and some others; about 2.6% of the full set was active somewhere.
WT yeast gro inh: growth inhibition of WT yeast, mitochondrial fusion screen | inhibition, % at 10 µM | hit rate 2.1% among 190,000 | AID 1362 | mitochondrial fusion phenotypic screen, WT strain; in the data active = inhibition above about 58%; tested in S. cerevisiae
Arbovirus inh: antivirals against arbovirus infection | arbovirus infection cell-based antiviral screen | inhibition, % at 10 µM | hit rate 0.37% among 200,000 | AID 1251; in the data active = inhibition above about 30%
TNAP act hi DEA: increases human TNAP activity under high phosphate acceptor concentration; P05186; purified TNAP, CDP-star luminescence, 1 M DEA, 30 min; stronger effect = higher value; 0 = EDTA background, 1 = DMSO-only activity; activation factor at 20 µM; 200,000 tested, under 10 active;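 active = activation factor at least 2 at 20 µM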
Target sequence (P05186 whole entry, looked up): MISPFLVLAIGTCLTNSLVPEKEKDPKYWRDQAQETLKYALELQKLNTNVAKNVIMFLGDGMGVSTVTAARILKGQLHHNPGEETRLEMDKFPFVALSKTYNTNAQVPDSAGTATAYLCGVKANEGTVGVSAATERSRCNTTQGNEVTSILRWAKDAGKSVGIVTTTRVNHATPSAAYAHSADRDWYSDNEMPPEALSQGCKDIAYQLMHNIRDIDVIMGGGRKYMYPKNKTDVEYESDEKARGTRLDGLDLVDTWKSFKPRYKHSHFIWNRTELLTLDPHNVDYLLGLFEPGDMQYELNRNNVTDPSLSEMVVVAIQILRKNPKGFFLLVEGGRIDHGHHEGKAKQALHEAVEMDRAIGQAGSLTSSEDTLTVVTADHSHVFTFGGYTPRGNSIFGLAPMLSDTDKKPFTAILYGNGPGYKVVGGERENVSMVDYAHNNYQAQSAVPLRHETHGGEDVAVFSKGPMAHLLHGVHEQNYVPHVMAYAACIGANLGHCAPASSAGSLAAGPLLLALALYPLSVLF
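Test system – human TNAP · Doses – 20 µM single point · Incubation – 30 min, room temperature · Signal – luminescent substrate turnover signal · Read-out basis – activation factor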
TNAP inh no acc: inhibitors of human TNAP without phosphate acceptor | inhibition, % at 20 µM | hit rate 0.26% among 200,000 | purified TNAP, CDP-star luminescence, 30 min | P05186;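 active = tissue-nonspecific alkaline phosphatase inhibition above about 50% at 20 µM in the single-dose screen, limit read from the data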;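 note: 0% = DMSO negative control and 100% = EDTA positive control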
TNAP inh hi DEA: inhibitors of human TNAP at high phosphate acceptor concentration. P05186. purified TNAP, CDP-star luminescence, 1 M DEA. inhibition, % at 20 µM. hit rate 0.03% among 200,000. AID 1135;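 active = over 50% inhibition of tissue-nonspecific alkaline phosphatase at 20 µM in the single-dose screen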;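 note: plate controls were DMSO wells for no effect and EDTA-quenched wells as full inhibition for full effect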
The depositor's hits bear a star.

SMILES	WT yeast gro inh	Arbovirus inh	TNAP act hi DEA	TNAP inh no acc	TNAP inh hi DEA
COCCN1Cc2cccc(C(=O)NC3CCCCCC3)c2C1=O	71*	-4	1	-7	-3
O=C1C=C(Nc2ccccc2)C(=O)c2ccccc21	64*	-24	0.8	6	20
CCCn1c(CN(C)Cc2ccccc2)nc2c1c(=O)n(C)c(=O)n2C	-4	0	1	-11	-3
COC(=O)c1cc(Br)c(=O)n(-c2cc(C)on2)c1	-7	-3	1	-8	-3
O=C(Nc1nc(-c2ccccn2)cs1)C1CC1	10	-6	1	-18	-5
CC(C)c1ccc(C2=C(O)c3ccccc3C(=O)C2=O)cc1	-4	33*	0.9	0	14
CCCCCc1nc2sc3c(c2c(=O)n1NC(=O)c1ccc([N+](=O)[O-])cc1)CC(C)(C)OC3	80*	-11	1	14	-2
Cc1ccc2nc(-c3cccc(NS(C)(=O)=O)c3)cc(-c3ccccc3)c2c1	94*	-32	1	-14	0
COc1cccc(NCc2cc(=O)oc3cc(-c4ccccc4)c(O)cc23)c1	18	12	1	6	-1
CNC(=S)Nc1ccc(C)cc1	-2	6	1	-2	1
Cc1cccc(NC(=S)N(C)Cc2cn(C)c3ccccc23)c1	72*	7	1	-17	1
O=C(NC(=S)Nc1ccc(Cl)cn1)C(c1ccccc1)c1ccccc1	72*	-14	1	9	1
Cc1cccc(-c2noc(-c3cc4ccccc4oc3=O)n2)c1	13	10	1	-2	2
Cc1ccc(Nc2nc(-c3cccs3)cs2)nc1	69*	14	1	-7	1
CN1/C(=C\C(=O)Nc2ccc(Br)cc2)C(C)(C)c2ccccc21	87*	-8	1	-14	0
CCCN1C(=O)/C(=C\C=C2\N(CC)c3ccccc3C2(C)C)SC1=S	5	-3	0.6	42	42
Clc1ccc(C2=Nn3c(nnc3-c3cc(-c4ccccc4)n[nH]3)SC2)cc1	97*	-3	1	-29	-2
COc1ccc(C2CC(c3ccccc3)=NN2S(=O)(=O)c2ccccc2)c(OC)c1 (stereo not given)	20	-13	1	-17	-2
CC#C[C@]1(O)CC[C@H]2[C@@H]3CCC4=CC(=O)CCC4=C3[C@@H](c3ccc(N(C)C)cc3)C[C@@]21C	87*	-10	1	-7	-3
CC(=O)c1ccccc1NC(=O)CSc1nnc2ccccn12	-8	5	0.9	14	8
CCOC(=O)C1(Cc2ccc(Cl)cc2)CCN(C(=O)c2ccoc2)CC1	14	-3	1.1	-10	-10
Cc1nc2c(C(=O)NCCc3ccccc3Cl)c[nH]n2c(=O)c1Cl	-3	60*	1	-4	2
COCCn1c(=O)[nH]c(=O)c2cc(C(=O)c3cc(Cl)ccc3O)cnc21	63*	8	1	-8	2
Cc1cc(NC(=O)c2c(Br)c(C)nn2C)no1	-7	2	1	-2	-2
CC(C)NS(=O)(=O)c1ccc(NC(=O)C2CC3C=CC2C3)cc1 (stereo not given)	75*	7	1	-9	-4
SMILES	WT yeast gro inh	Arbovirus inh	TNAP act hi DEA	TNAP inh no acc	TNAP inh hi DEA
Fc1cccc(-c2cc3nc4c(c(N5CCOCC5)n3n2)CCCC4)c1	-1	0	1	0	0
O=C(CN1C(=O)C2CC=CCC2C1=O)NCC1COc2ccccc2O1 (stereo not given)	1	-2	1	-9	-5
COC(=O)c1cn(N(C)c2ncc(C(F)(F)F)cc2Cl)c(=O)c2ccccc12	72*	-4	1	-13	0
CCc1nnc(NC(=O)C2COc3ccccc3O2)s1 (stereo not given)	3	5	1	-8	-3
O=C(NC(c1ccccc1)c1ccccc1)c1ccc(Br)o1	4	-8	1.1	-6	-7
Nc1nc2ccc(S(=O)(=O)N3CCCCC3)cc2s1	70*	-15	1	7	-2
CN(Cc1ccccc1)c1nc(N)c([N+](=O)[O-])c(NCc2ccccc2)n1	6	36*	1	-8	-3
Nc1nnc(CSCc2ccc(Cl)cc2Cl)s1	10	-4	1.1	-9	-5
COc1ccc(Oc2c(-c3ccc(O)cc3O)n[nH]c2C)cc1	-10	-11	1.1	-38	-11
COc1ccc(-c2csc(-c3ccccc3)n2)c(OC)c1	73*	3	1	-7	1
COc1cc(NC(=O)c2ccc([N+](=O)[O-])o2)ccc1NC(=O)c1cccs1	95*	0	0.9	2	5
Cc1cccc(-c2nnc3sc(-c4ccccc4C)nn23)c1	69*	-1	1.1	-12	-6
O=C(COc1ccccc1)NNc1c2ccccc2nc2ccccc12	42	13	0.9	8	7
CCC(=O)N1CCN(c2ccc(NC(=O)c3ccc([N+](=O)[O-])o3)cc2Cl)CC1	66*	-21	1	1	0
CCCC(c1nnnn1CC1CCCO1)N1CCN(c2cc(Cl)ccc2C)CC1 (stereo not given)	65*	-19	1	-6	-2
Cc1cccc(NC(=S)NC(C)(C)CC(C)(C)C)c1	68*	-5	1	-13	-4
COC(=O)c1cccc(N(C(=O)c2cnccn2)C(C(=O)NC2CCCCC2)c2cn(C)nc2C)c1 (stereo not given)	4	9	1	-5	1
CCOc1ccccc1N1CCN(C(=O)Nc2ccc(F)c(Cl)c2)CC1	52	4	1	-7	-5
Cc1ccc(-c2cc3ccccc3nc2N2CCOCC2)cc1	59*	-13	1	-6	-2
O=C(Nc1ccccc1C(=O)O)c1ccc(NC(=O)c2ccc(Br)o2)cc1	12	46*	1	-8	-1
COc1cc(OC)c(NS(=O)(=O)c2ccc(Cl)c(C(=O)OC(C)C(=O)N3CCCC3)c2)cc1Cl (stereo not given)	-3	2	1	-12	-1
COc1ccc(-c2[nH]ncc2CN(C)C(C)c2cccs2)c(F)c1 (stereo not given)	-6	16	1.1	21	-6
O=C(O)c1cccc(CSc2n[nH]c(-c3ccc(Cl)cc3Cl)n2)c1	2	14	1	96*	4
CCOc1ccccc1N1CCN(C(=S)NCc2ccc(Cl)cc2)CC1	78*	-23	1	1	0
CC(=O)c1ccc(-n2nnnc2SCC(=O)Nc2cccc(NC(=O)c3ccco3)c2)cc1	73*	-2	1	2	-5
COc1ccc2cc(N=Cc3nc(-c4ccc(C)cc4)oc3O)cnc2c1	-2	10	1	1	4
Cc1nc2ccc(NC(=S)N3CCOCC3)cc2nc1C	1	2	1	-12	-2
Cc1cc(C)n(-c2c(F)c(F)c(CO)c(F)c2F)n1	2	3	1.1	-14	-8
COc1ccc(C(C)=O)cc1CSc1nnc(Nc2ccc(C)cc2C)s1	61*	-9	1	-40	2
